Publication PMC5970367 (Chembiochem : a European journal of chemical biology, 2017)
Read-outs that look alike come from different tables or passages of the source.

Assays:
[1] = system: fluorescein-labelled SLIIb; test: Reaction rates monitored by agarose gel electrophoresis; assay type: biochemical, hepatitis C virus; conditions: addition of complex to SLIIb
[2] = system: 5′-fluorescein labeled HCV SLIIb; test: Reaction kinetics via fluorescence; assay type: biochemical, hepatitis C virus; conditions: pseudo Michaelis-Menten, catalytic efficiency
How it was run: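 Copper–peptide complexes were formed at 1.1:1 peptide:Cu. Each complex was added to 333 nM 5′-fluorescein-SLIIb with 1 mM ascorbic acid and 1 mM H2O2 in 20 mM HEPES (pH 7.4, 100 mM NaCl) at 25 °C. Fluorescence loss was followed at ex 491/em 518 nm and converted to RNA concentration by a calibration curve. Initial velocities were plotted against catalyst concentration and fit to Michaelis–Menten to give KM and kcat. Values are the mean of ≥3 trials.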

[3] = system: fluorescein-labeled IRES SLIIb; test: Time-dependent MALDI-TOF mass spectrometry of SLIIb cleavage; assay type: biochemical, hepatitis C virus; conditions: for Initial Rate (%Overhang/min), 2′, 3′-cPO4: overhang 2′,3′-cyclic phosphates; for Initial Rate (%Overhang/min), 2′, 3′-cPO4 / Initial Rate (%Overhang/min), 3′-AL / Initial Rate (%Overhang/min), 3′-OH / Initial Rate (%Overhang/min), 3′-PO4 / Initial Rate (%Overhang/min), 3′-PGA / Initial Rate (%Overhang/min), 3′-PG / Initial Rate (%Overhang/min), 5′-AL / Initial Rate (%Overhang/min), 5′-GemDiol / Initial Rate (%Overhang/min), 5′-OH / Initial Rate (%Overhang/min), 5′-PO4 / Initial Rate (%Overhang/min), 5′-PPA: MALDI-TOF time dependence; for Initial Rate (%Overhang/min), 3′-AL: overhang 3′-aldehyde; for Initial Rate (%Overhang/min), 3′-OH: overhang 3′-hydroxyl; for Initial Rate (%Overhang/min), 3′-PO4: overhang 3′-phosphates; for Initial Rate (%Overhang/min), 3′-PGA: overhang 3′-phosphoglycaldehyde; for Initial Rate (%Overhang/min), 3′-PG: overhang 3′-phosphoglycolate; for Initial Rate (%Overhang/min), 5′-AL: overhang 5′-aldehyde; for Initial Rate (%Overhang/min), 5′-GemDiol: overhang 5′-geminal diol; for Initial Rate (%Overhang/min), 5′-OH: overhang 5′-hydroxyl; for Initial Rate (%Overhang/min), 5′-PO4: overhang 5′-phosphate; for Initial Rate (%Overhang/min), 5′-PPA: overhang 5′-phosphopropenal; for Relative Initial Rate (Normalized Intensity/min × 1000), position A6 / Relative Initial Rate (Normalized Intensity/min × 1000), position A15 / Relative Initial Rate (Normalized Intensity/min × 1000), position A19 / Relative Initial Rate (Normalized Intensity/min × 1000), position A27 / Relative Initial Rate (Normalized Intensity/min × 1000), position A30 / Relative Initial Rate (Normalized Intensity/min × 1000), position C10 / Relative Initial Rate (Normalized Intensity/min × 1000), position C33 / Relative Initial Rate (Normalized Intensity/min × 1000), position G5 / Relative Initial Rate (Normalized Intensity/min × 1000), position G9 / Relative Initial Rate (Normalized Intensity/min × 1000), position G11 / Relative Initial Rate (Normalized Intensity/min × 1000), position G28 / Relative Initial Rate (Normalized Intensity/min × 1000), position U12 / Relative Initial Rate (Normalized Intensity/min × 1000), position U14 / Relative Initial Rate (Normalized Intensity/min × 1000), position U25 / Relative Initial Rate (Normalized Intensity/min × 1000), position U26 / Relative Initial Rate (Normalized Intensity/min × 1000), position U29 / Relative Initial Rate (Normalized Intensity/min × 1000), position U31: 10 μM SLIIb, 10 μM copper-peptide
How it was run: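 Reactions contained 10 μM Fl-SLIIb, 10 μM Cu–peptide, 1 mM ascorbate and 1 mM H2O2, and were sampled at 2–180 min. They were quenched on ice, C18-desalted, and analysed by negative-ion reflectron MALDI-TOF (HPA/ammonium citrate matrix, ≥1000 shots). Peaks with m/z >1500 and S/N >5 were assigned against expected product masses. Products were summed per overhang type and expressed as a fraction at each time point. Initial rate was taken from the linear region (first ~40 min).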

[4] = system: 5′-fluorescein labeled HCV SLIIb; conditions: pseudo Michaelis-Menten, fluorescence, cited from earlier work

GGHKRFK-Cu [11-Cu]
precipitation from solution on addition to SLIIb [1]: significant precipitation | kcat/KM [2]: 367 M⁻¹ s⁻¹

GGHYRAK-Cu [6-Cu]
Initial Rate (%Overhang/min), 2′, 3′-cPO4 [3]: 0.7 ± 0.1 %Overhang/min | Initial Rate (%Overhang/min), 3′-AL [3]: 0.8 ± 0.1 %Overhang/min | Initial Rate (%Overhang/min), 3′-OH [3]: 0.1 ± 0.1 %Overhang/min | Initial Rate (%Overhang/min), 3′-PO4 [3]: 0.7 ± 0.2 %Overhang/min | Initial Rate (%Overhang/min), 3′-PGA [3]: 0.6 ± 0.1 %Overhang/min | Initial Rate (%Overhang/min), 3′-PG [3]: 1.2 ± 0.1 %Overhang/min | Initial Rate (%Overhang/min), 5′-AL [3]: 0.8 ± 0.1 %Overhang/min | Initial Rate (%Overhang/min), 5′-GemDiol [3]: 0.9 ± 0.3 %Overhang/min | Initial Rate (%Overhang/min), 5′-OH [3]: 1.2 ± 0.3 %Overhang/min | Initial Rate (%Overhang/min), 5′-PO4 [3]: 1.2 ± 0.2 %Overhang/min | Initial Rate (%Overhang/min), 5′-PPA [3]: 1.9 ± 0.1 %Overhang/min | Relative Initial Rate (Normalized Intensity/min × 1000), position A6 [3]: 1.7 ± 0.5 Normalized Intensity/min × 1000 | Relative Initial Rate (Normalized Intensity/min × 1000), position A15 [3]: <1 Normalized Intensity/min × 1000 | Relative Initial Rate (Normalized Intensity/min × 1000), position A19 [3]: - ^a | Relative Initial Rate (Normalized Intensity/min × 1000), position A27 [3]: - ^a | Relative Initial Rate (Normalized Intensity/min × 1000), position A30 [3]: 2.4 ± 0.3 Normalized Intensity/min × 1000 | Relative Initial Rate (Normalized Intensity/min × 1000), position C10 [3]: - ^a | Relative Initial Rate (Normalized Intensity/min × 1000), position C33 [3]: 1.4 ± 0.5 Normalized Intensity/min × 1000 | Relative Initial Rate (Normalized Intensity/min × 1000), position G5 [3]: - ^a | Relative Initial Rate (Normalized Intensity/min × 1000), position G9 [3]: - ^a | Relative Initial Rate (Normalized Intensity/min × 1000), position G11 [3]: <1 Normalized Intensity/min × 1000 | Relative Initial Rate (Normalized Intensity/min × 1000), position G28 [3]: 2.3 ± 1.6 Normalized Intensity/min × 1000 | Relative Initial Rate (Normalized Intensity/min × 1000), position U12 [3]: - ^a | Relative Initial Rate (Normalized Intensity/min × 1000), position U14 [3]: <1 Normalized Intensity/min × 1000 | Relative Initial Rate (Normalized Intensity/min × 1000), position U25 [3]: - ^a | Relative Initial Rate (Normalized Intensity/min × 1000), position U26 [3]: - ^a | Relative Initial Rate (Normalized Intensity/min × 1000), position U29 [3]: - ^a | Relative Initial Rate (Normalized Intensity/min × 1000), position U31 [3]: - ^a | kcat/KM [2]: 17 M⁻¹ s⁻¹

GGHYRFA-Cu [7-Cu]
Initial Rate (%Overhang/min), 2′, 3′-cPO4 [3]: 0.1 ± 0.1 %Overhang/min | Initial Rate (%Overhang/min), 3′-AL [3]: 0.8 ± 0.1 %Overhang/min | Initial Rate (%Overhang/min), 3′-OH [3]: 0.4 ± 0.1 %Overhang/min | Initial Rate (%Overhang/min), 3′-PO4 [3]: 0.1 ± 0.1 %Overhang/min | Initial Rate (%Overhang/min), 3′-PGA [3]: 0.6 ± 0.2 %Overhang/min | Initial Rate (%Overhang/min), 3′-PG [3]: 0.2 ± 0.1 %Overhang/min | Initial Rate (%Overhang/min), 5′-AL [3]: 1.5 ± 0.5 %Overhang/min | Initial Rate (%Overhang/min), 5′-GemDiol [3]: 0.2 ± 0.1 %Overhang/min | Initial Rate (%Overhang/min), 5′-OH [3]: 1.1 ± 0.2 %Overhang/min | Initial Rate (%Overhang/min), 5′-PO4 [3]: 0.5 ± 0.2 %Overhang/min | Initial Rate (%Overhang/min), 5′-PPA [3]: 0.5 ± 0.1 %Overhang/min | Relative Initial Rate (Normalized Intensity/min × 1000), position A6 [3]: - ^a | Relative Initial Rate (Normalized Intensity/min × 1000), position A15 [3]: - ^a | Relative Initial Rate (Normalized Intensity/min × 1000), position A19 [3]: 0.8 ± 0.4 Normalized Intensity/min × 1000 | Relative Initial Rate (Normalized Intensity/min × 1000), position A27 [3]: - ^a | Relative Initial Rate (Normalized Intensity/min × 1000), position A30 [3]: 1.0 ± 0.4 Normalized Intensity/min × 1000 | Relative Initial Rate (Normalized Intensity/min × 1000), position C10 [3]: - ^a | Relative Initial Rate (Normalized Intensity/min × 1000), position C33 [3]: - ^a | Relative Initial Rate (Normalized Intensity/min × 1000), position G5 [3]: - ^a | Relative Initial Rate (Normalized Intensity/min × 1000), position G9 [3]: <1 Normalized Intensity/min × 1000 | Relative Initial Rate (Normalized Intensity/min × 1000), position G11 [3]: 1.6 ± 0.7 Normalized Intensity/min × 1000 | Relative Initial Rate (Normalized Intensity/min × 1000), position G28 [3]: - ^a | Relative Initial Rate (Normalized Intensity/min × 1000), position U12 [3]: <1 Normalized Intensity/min × 1000 | Relative Initial Rate (Normalized Intensity/min × 1000), position U14 [3]: - ^a | Relative Initial Rate (Normalized Intensity/min × 1000), position U25 [3]: <1 Normalized Intensity/min × 1000 | Relative Initial Rate (Normalized Intensity/min × 1000), position U26 [3]: <1 Normalized Intensity/min × 1000 | Relative Initial Rate (Normalized Intensity/min × 1000), position U29 [3]: 2.9 ± 0.6 Normalized Intensity/min × 1000 | Relative Initial Rate (Normalized Intensity/min × 1000), position U31 [3]: - ^a | kcat/KM [2]: 417 M⁻¹ s⁻¹

GGHYRFK-Cu [3-Cu]
Initial Rate (%Overhang/min), 2′, 3′-cPO4 [3]: 0.7 ± 0.3 %Overhang/min | Initial Rate (%Overhang/min), 3′-AL [3]: 0.8 ± 0.1 %Overhang/min | Initial Rate (%Overhang/min), 3′-OH [3]: 1.1 ± 0.5 %Overhang/min | Initial Rate (%Overhang/min), 3′-PO4 [3]: 0.4 ± 0.1 %Overhang/min | Initial Rate (%Overhang/min), 3′-PGA [3]: 0.3 ± 0.1 %Overhang/min | Initial Rate (%Overhang/min), 3′-PG [3]: 0.2 ± 0.1 %Overhang/min | Initial Rate (%Overhang/min), 5′-AL [3]: 0.7 ± 0.1 %Overhang/min | Initial Rate (%Overhang/min), 5′-GemDiol [3]: 0.3 ± 0.1 %Overhang/min | Initial Rate (%Overhang/min), 5′-OH [3]: 2.0 ± 0.6 %Overhang/min | Initial Rate (%Overhang/min), 5′-PO4 [3]: 0.4 ± 0.1 %Overhang/min | Initial Rate (%Overhang/min), 5′-PPA [3]: 0.3 ± 0.1 %Overhang/min | Relative Initial Rate (Normalized Intensity/min × 1000), position A6 [3]: - ^a | Relative Initial Rate (Normalized Intensity/min × 1000), position A15 [3]: - ^a | Relative Initial Rate (Normalized Intensity/min × 1000), position A19 [3]: - ^a | Relative Initial Rate (Normalized Intensity/min × 1000), position A27 [3]: - ^a | Relative Initial Rate (Normalized Intensity/min × 1000), position A30 [3]: - ^a | Relative Initial Rate (Normalized Intensity/min × 1000), position C10 [3]: - ^a | Relative Initial Rate (Normalized Intensity/min × 1000), position C33 [3]: - ^a | Relative Initial Rate (Normalized Intensity/min × 1000), position G5 [3]: - ^a | Relative Initial Rate (Normalized Intensity/min × 1000), position G9 [3]: 1.4 ± 0.3 Normalized Intensity/min × 1000 | Relative Initial Rate (Normalized Intensity/min × 1000), position G11 [3]: - ^a | Relative Initial Rate (Normalized Intensity/min × 1000), position G28 [3]: 1.0 ± 0.5 Normalized Intensity/min × 1000 | Relative Initial Rate (Normalized Intensity/min × 1000), position U12 [3]: 1.2 ± 0.7 Normalized Intensity/min × 1000 | Relative Initial Rate (Normalized Intensity/min × 1000), position U14 [3]: 1.2 ± 0.1 Normalized Intensity/min × 1000 | Relative Initial Rate (Normalized Intensity/min × 1000), position U25 [3]: - ^a | Relative Initial Rate (Normalized Intensity/min × 1000), position U26 [3]: - ^a | Relative Initial Rate (Normalized Intensity/min × 1000), position U29 [3]: - ^a | Relative Initial Rate (Normalized Intensity/min × 1000), position U31 [3]: - ^a | kcat/KM [2]: 23.3 M⁻¹ s⁻¹

GGHYrFK-Cu [1-Cu]
Km ([4]; ref 4b): 0.8 ± 0.1 µM | kcat ([4]; ref 4b): 0.00883 ± 0.00033 s⁻¹ | kcat/KM ([4]; ref 4b): 11000 M⁻¹ s⁻¹

GGhyrfk-Cu [2-Cu]
Km ([4]; ref 4d): 7.9 ± 1.2 µM | kcat ([4]; ref 4d): 0.00233 ± 0.00017 s⁻¹ | kcat/KM ([4]; ref 4d): 300 M⁻¹ s⁻¹
